This note sets out measurements from ChEMBL document CHEMBL1806467 (Bioorg Med Chem Lett, 2011).

The structures appear in SMILES notation. In brackets after ≈: the same amount, converted by molar mass. Activity calls are given as the source filed them. The rule behind the calls is not given here.

Data set [1] addresses Phosphatidylinositol 4,5-bisphosphate 3-kinase catalytic subunit alpha isoform (Homo sapiens, UniProt P42336). As to the kind of experiment: Inhibition of human PI3Kalpha expressed in SF9 insect cells after 2 hrs by fluorescence polarization assay.
Data set [2] is described as follows: Aqueous solubility of the compound at pH 7.4. The following applies: buffer. Format: physicochemical.
A short description of data set [3]: Half life in human liver microsomes after 30 mins. The format is ADME, Microsome. The essentials: (§1)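 Drug incubated with liver microsomes of the stated species (rat, nude mouse, human) for 30 min; half-life of drug determined.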
The nature of data set [4]: Half life in nude mouse liver microsomes after 30 mins. The format is ADME, Microsome. Summed up:
as §1

Data set [5] is described as follows: Half life in rat liver microsomes after 30 mins. Format: ADME, Microsome. Summed up:
as §1

For data set [6], the system named is MDA-MB-361. As to the kind of experiment: cells. Particulars: Homo sapiens, MDA-MB-361, 72 h.
In data set [7] the test system is PC-3. Description: cells. Particulars: Homo sapiens, PC-3, 72 h.
Data set [8] deals with Serine/threonine-protein kinase mTOR (Homo sapiens, UniProt P42345). As to the kind of experiment: Inhibition of mTOR.
For data set [9], the system named is Mus musculus. Description: In vivo inhibition of PI3K/mTOR in human MDA-MB-361 cells xenografted nude mouse assessed as induction of cleaved poly-adenosine-diphosphate-ribose polymerase at 50 mg/kg, iv after 8 hrs by immunoblotting. The format is functional, organism-based. On the set-up: dose 50 mg/kg.
The species entered for data set [10] is Mus musculus. Particulars: MDA-MB-361, 25 mg/kg.
For data set [11], the species on record is Mus musculus. Particulars: MDA-MB-361, 25 mg/kg. The source holds these as a separate data set.
The species named for data set [12] is Mus musculus. The following applies: MDA-MB-361, 25 mg/kg. This is another data set of the same source.
For data set [13], the species on record is Mus musculus. The following applies: MDA-MB-361, 25 mg/kg. The source holds these as a separate data set.
For data set [14], the species on record is Mus musculus. Particulars: MDA-MB-361, 25 mg/kg. The source holds these as a separate data set.
The species entered for data set [15] is Mus musculus. Particulars: MDA-MB-361, 10 mg/kg.
The species named for data set [16] is Mus musculus. The following applies: MDA-MB-361, 10 mg/kg. This is another data set of the same source.
The species named for data set [17] is Mus musculus. The following applies: MDA-MB-361, 10 mg/kg. The source holds these as a separate data set.
The species entered for data set [18] is Mus musculus. The following applies: MDA-MB-361, 10 mg/kg. This is another data set of the same source.
The species named for data set [19] is Mus musculus. Particulars: MDA-MB-361, 10 mg/kg. This is another data set of the same source.

Chain of Phosphatidylinositol 4,5-bisphosphate 3-kinase catalytic subunit alpha isoform (P42336 whole entry, canonical isoform): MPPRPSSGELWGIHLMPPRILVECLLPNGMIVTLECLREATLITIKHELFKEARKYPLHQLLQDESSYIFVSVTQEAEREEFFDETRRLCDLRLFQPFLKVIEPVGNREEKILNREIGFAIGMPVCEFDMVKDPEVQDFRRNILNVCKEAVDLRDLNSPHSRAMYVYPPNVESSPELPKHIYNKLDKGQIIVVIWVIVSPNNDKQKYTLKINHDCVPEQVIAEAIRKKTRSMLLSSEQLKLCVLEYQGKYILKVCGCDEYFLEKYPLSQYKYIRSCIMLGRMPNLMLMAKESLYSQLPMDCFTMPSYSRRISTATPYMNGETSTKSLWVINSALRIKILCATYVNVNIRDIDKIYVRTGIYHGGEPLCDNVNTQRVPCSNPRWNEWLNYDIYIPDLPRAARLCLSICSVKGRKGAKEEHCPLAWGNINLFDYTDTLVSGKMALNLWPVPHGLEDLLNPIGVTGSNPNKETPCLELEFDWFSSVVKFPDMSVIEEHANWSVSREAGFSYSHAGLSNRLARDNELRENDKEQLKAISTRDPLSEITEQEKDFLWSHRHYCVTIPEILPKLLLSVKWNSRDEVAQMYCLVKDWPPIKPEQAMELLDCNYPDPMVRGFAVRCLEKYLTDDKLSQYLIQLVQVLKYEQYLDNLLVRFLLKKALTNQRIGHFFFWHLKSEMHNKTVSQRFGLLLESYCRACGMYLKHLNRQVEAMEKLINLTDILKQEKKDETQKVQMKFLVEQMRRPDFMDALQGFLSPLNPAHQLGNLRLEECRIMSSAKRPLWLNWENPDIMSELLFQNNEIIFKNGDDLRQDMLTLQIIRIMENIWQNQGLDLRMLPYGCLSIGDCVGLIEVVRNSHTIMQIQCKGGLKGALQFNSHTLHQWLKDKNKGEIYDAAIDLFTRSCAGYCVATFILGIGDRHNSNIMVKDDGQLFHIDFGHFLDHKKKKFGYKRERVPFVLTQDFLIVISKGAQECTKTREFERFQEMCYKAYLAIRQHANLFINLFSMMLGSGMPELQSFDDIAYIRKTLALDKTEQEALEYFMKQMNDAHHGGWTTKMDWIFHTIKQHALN

`COc1nc(-c2ccc(NC(=O)Nc3ccc(C(=O)N4CCN(C)CC4)cc3)cc2)nc(N2CCOCC2)n1`: the IC50 in data set [1] was 1.2 nM; in data set [6] it was 35 nM; in [7] it was 91 nM. In data set [2], the concentration in solution (solubility) came to 3 µg/mL (≈ 5.63 µM). In addition, the half-life in [3] was over 30 min; in data set [4], over 30 min; in [5] it was 16 min.
`CNCCN(C)C(=O)c1ccc(NC(=O)Nc2ccc(-c3nc(OC)nc(N4CCOCC4)n3)cc2)cc1` returned a solubility in [2] of over 100 µg/mL. Also, the half-life in [3], in data set [4] and in data set [5] was over 30 min each time. The values for the IC50 in data set [6] and in data set [7] were 110 nM and 374 nM, respectively.
Regarding `COc1nc(-c2ccc(NC(=O)Nc3ccc(C(=O)NCCN(C)C)cc3)cc2)nc(N2CCOCC2)n1`, in [2], the solubility is over 100 µg/mL. Besides, the half-life in data set [3], in data set [4] and in [5] was over 30 min throughout. In addition, the IC50 in data set [6] was under 31 nM; in data set [7] it was 71 nM.
With `O=C(Nc1ccc(C(=O)NCCN2CCCC2)cc1)Nc1ccc(-c2nc(O[C@H]3CCOC3)nc(N3CCOCC3)n2)cc1`, the values for the 50% inhibitory concentration (IC50) in data set [8], in data set [6] and in data set [7] were 0.3 nM, 8 nM and 27 nM, respectively. Also, the solubility in data set [2] was 23 µg/mL (≈ 38.2 µM). Further, the results for the half-life in data set [3], in data set [4] and in [5] were over 30 min, over 30 min and 28 min, respectively.
For `CCn1nnc2c(N3CCOCC3)nc(-c3ccc(NC(=O)Nc4ccc(C(=O)N5CCN(C)CC5)cc4)cc3)nc21`, the IC50 in data set [8] came out at 2 nM; in data set [6], 8 nM. Besides, the half-life in data set [3] and in [4] was over 30 min throughout. In data set [9], the inhibition entry was “Active”.
`CC(C)Oc1nc(-c2ccc(NC(=O)Nc3ccc(C(=O)N4CCN(C)CC4)cc3)cc2)nc(N2CCOCC2)n1`: the half-life was over 30 min in data set [3], over 30 min in [4] and 17 min in [5].
Regarding `CC(C)Oc1nc(-c2ccc(NC(=O)Nc3ccc(C(=O)N(C)CCN(C)C)cc3)cc2)nc(N2CCOCC2)n1`, the solubility in [2] was 15 µg/mL (≈ 26.7 µM). The half-life was over 30 min in data set [3], 23 min in [4] and over 30 min in data set [5].
With `COc1nc(-c2ccc(NC(=O)Nc3ccc(C(=O)NCCN4CCCCC4)cc3)cc2)nc(N2CCOCC2)n1`, the solubility in [2] was over 100 µg/mL. For the same molecule, the half-life in [3], in data set [4] and in data set [5] was over 30 min in each case. In addition, the IC50 in data set [6] is under 31 nM; in data set [7], 69 nM.
For `COc1nc(-c2ccc(NC(=O)Nc3ccc(C(=O)N(C)CCN(C)C)cc3)cc2)nc(N2CCOCC2)n1`, the solubility in data set [2] is over 100 µg/mL. Further, the half-life is over 30 min in data set [3], over 30 min in data set [4] and 15 min in [5]. Moreover, the IC50 came out at 15 nM in data set [6] and 34 nM in [7].
`O=C(Nc1ccc(C(=O)NCCN2CCCCC2)cc1)Nc1ccc(-c2nc(O[C@H]3CCOC3)nc(N3CCOCC3)n2)cc1`: the IC50 stood at 0.4 nM in data set [8], 5 nM in data set [6] and 18 nM in data set [7]. In data set [2], the solubility was 1 µg/mL (≈ 1.62 µM). Further, the half-life in [3] is over 30 min; in data set [4] it was over 30 min; in data set [5] it was 27 min.
`CN1C2CCC1CC(Oc1nc(-c3ccc(NC(=O)Nc4ccc(C(N)=O)cc4)cc3)nc(N3CCOCC3)n1)C2` (stereo not drawn): in data set [2], the solubility came to 62 µg/mL (≈ 111 µM). In addition, the half-life in data set [5] is 4 min.
In the case of `CN(C)CCN(C)C(=O)c1ccc(NC(=O)Nc2ccc(-c3nc(O[C@H]4CCOC4)nc(N4CCOCC4)n3)cc2)cc1`, the solubility in data set [2] was over 100 µg/mL. The values for the half-life in data set [3], in data set [4] and in [5] were over 30 min, over 30 min and 27 min, respectively. The inhibition entry in data set [10], in data set [11], in data set [12], in data set [13] and in data set [14] was “Active” each time.
On to `COc1nc(-c2ccc(NC(=O)Nc3ccc(C(=O)N4CCNC(C)(C)C4)cc3)cc2)nc(N2CCOCC2)n1`, for which the IC50 amounted to 1.4 nM in [1], 18.5 nM in data set [8], 30 nM in [6] and 111 nM in data set [7]. The solubility in data set [2] amounted to 61 µg/mL (≈ 112 µM). The values for the half-life in data set [3], in data set [4] and in [5] were over 30 min, over 30 min and 29 min, respectively.
As to `CN(C)C1CCN(C(=O)c2ccc(NC(=O)Nc3ccc(-c4nc(O[C@H]5CCOC5)nc(N5CCOCC5)n4)cc3)cc2)CC1`, the values for the half-life in [3] and in data set [4] were 18 min and over 30 min, respectively.
As for `CN(C)C1CCN(C(=O)c2ccc(NC(=O)Nc3ccc(-c4nc(N5CCOCC5)nc(N5CCOCC5)n4)cc3)cc2)CC1` [GEDATOLISIB], the solubility in data set [2] came to 15 µg/mL (≈ 24.4 µM). Further, the half-life in data set [3], in data set [4] and in data set [5] was over 30 min each time. In addition, the inhibition entry in [10], in data set [11], in data set [12], in data set [13], in [14] and in [15] was “Active” each time. Further, the inhibition entry in [16], in data set [17], in data set [18] and in data set [19] was “Active” in each case.
For the molecule `CN1CCN(C(=O)c2ccc(NC(=O)Nc3ccc(-c4nc(OC5COC5)nc(N5CCOCC5)n4)cc3)cc2)CC1`, the concentration in solution in [2] (solubility) came to 4 µg/mL (≈ 6.96 µM). In data set [5], this molecule showed a half-life of over 30 min.
Regarding `CN1CCN(C(=O)c2ccc(NC(=O)Nc3ccc(-c4nc(N5CCOCC5)[nH]c(=O)n4)cc3)cc2)CC1`, in [5], the half-life was over 30 min. The IC50 in data set [6] and in [7] was over 1000 nM each time.
For `CC(C)Oc1nc(-c2ccc(NC(=O)Nc3ccc(C(=O)NCCN(C)C)cc3)cc2)nc(N2CCOCC2)n1`, the IC50 in data set [8] amounted to 0.4 nM; in data set [6], 11 nM; in data set [7], 41 nM. The solubility in data set [2] is 3 µg/mL (≈ 5.47 µM). Besides, the half-life in data set [3], in data set [4] and in data set [5] was over 30 min throughout.
In [2], `CN1CCN(C(=O)c2ccc(NC(=O)Nc3ccc(-c4nc(O[C@H]5CCOC5)nc(N5CCOCC5)n4)cc3)cc2)CC1` registered a solubility of 1 µg/mL (≈ 1.7 µM). The half-life in data set [3] is 15 min; in data set [4], over 30 min; in [5], 20 min.
